# Bioassay records as filed in PubChem.
# TLR4 MyD88 comp = inhibitors of human TLR4-MyD88 binding. O00206+Q99836. HeLa CL3-4 TLR4/MyD88 BLA complementation, FRET ratio. inhibition, % at 8.4 µM. 200,000 tested, 0.18% active. AID 861; in the data active means inhibition above about 25%;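 further: 0% = vehicle and 100% = reference inhibitor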
# Target sequence (O00206 whole entry, looked up): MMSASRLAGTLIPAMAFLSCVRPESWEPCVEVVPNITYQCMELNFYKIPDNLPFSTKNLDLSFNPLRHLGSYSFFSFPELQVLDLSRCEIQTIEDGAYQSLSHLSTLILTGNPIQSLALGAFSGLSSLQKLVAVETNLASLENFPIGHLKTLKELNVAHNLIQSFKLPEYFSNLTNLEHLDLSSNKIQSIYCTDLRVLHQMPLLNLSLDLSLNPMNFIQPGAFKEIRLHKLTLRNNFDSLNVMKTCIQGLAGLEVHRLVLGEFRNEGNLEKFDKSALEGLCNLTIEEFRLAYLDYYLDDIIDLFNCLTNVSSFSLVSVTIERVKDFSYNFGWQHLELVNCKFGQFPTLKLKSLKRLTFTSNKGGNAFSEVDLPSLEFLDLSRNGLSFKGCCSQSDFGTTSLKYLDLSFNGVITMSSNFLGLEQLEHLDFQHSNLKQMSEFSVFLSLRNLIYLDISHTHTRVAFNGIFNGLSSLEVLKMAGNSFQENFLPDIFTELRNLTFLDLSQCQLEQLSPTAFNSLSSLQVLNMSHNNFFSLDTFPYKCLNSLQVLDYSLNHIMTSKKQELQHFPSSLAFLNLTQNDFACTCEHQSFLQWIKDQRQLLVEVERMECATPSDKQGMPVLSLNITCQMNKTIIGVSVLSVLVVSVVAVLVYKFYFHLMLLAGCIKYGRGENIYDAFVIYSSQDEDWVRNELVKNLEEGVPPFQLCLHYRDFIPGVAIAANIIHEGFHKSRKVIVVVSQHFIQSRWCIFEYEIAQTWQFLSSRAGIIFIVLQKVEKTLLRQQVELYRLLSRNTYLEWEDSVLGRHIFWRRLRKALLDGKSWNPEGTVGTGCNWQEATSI
# Target sequence (Q99836 whole entry, looked up): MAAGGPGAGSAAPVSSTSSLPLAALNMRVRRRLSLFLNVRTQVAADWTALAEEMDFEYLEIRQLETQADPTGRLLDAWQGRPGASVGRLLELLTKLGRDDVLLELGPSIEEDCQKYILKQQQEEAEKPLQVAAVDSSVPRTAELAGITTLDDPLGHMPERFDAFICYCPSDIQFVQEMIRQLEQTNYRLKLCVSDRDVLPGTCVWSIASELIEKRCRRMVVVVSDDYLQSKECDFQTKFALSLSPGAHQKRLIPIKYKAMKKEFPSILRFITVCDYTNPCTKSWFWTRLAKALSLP
# MC4R barr agon = human MC4R agonism via beta-arrestin; P32245; U2OS MC4R beta-arrestin complementation, luminescence; percent of melanotan II response, DMSO zero; activation, % at 8.9 µM; 360,000 tested, 0.98% active; AID 540308;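 active means activation above a per-plate cutoff, the mean activation of sample wells on that plate plus 3 SD, cut at about 8% in these data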
# MC4R antagonist = blocks human MC4R cAMP signaling; P32245; MC4R-expressing cells, MTII-stimulated cAMP, LANCE TR-FRET; inhibition, % at 6.5 µM; 360,000 tested, 0.48% active;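 active means inhibition above its plate's cutoff, the mean of tested wells on that plate plus 3 SD, cut at about 29% in these data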;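 further: 0% = Melanotan II alone and 100% = Melanotan II plus saturating MCL0020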
#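 Material: human MC4R-expressing U2OS cells. Probe or stimulus: Melanotan II challenge. Dosing: 6.5 µM single dose. Times: 30-min compound, 1-h challenge, 1-h detection, room temperature. Technique: TR-FRET with Eu-cAMP and labeled anti-cAMP, 671 nm. Replication: singlicate.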
# beta cell repl = inducers of beta-cell replication in MIN6 cells. MIN6 cells proliferation, ATPlite luminescence, 48 h; cells starved in 0.2% serum; 100% = growth in 10% serum. proliferation, % at 10 µM. 330,000 tested, 0.29% active;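 active means compounds whose signal lies at least 3.5 SD above the mean of all wells on their plate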;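 further: 0% = DMSO-treated cells in low-serum medium and 100% = 10% serum control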
# TLR9-MyD88 inh = blocks human TLR9 binding to MyD88. AID 504734. CHO BLA complementation TLR9-MyD88, CCF4 FRET ratio. Q9NR96+Q99836. 340,000 tested, 0.21% active. inhibition, % at 4.98 µM;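 active means inhibition above the mean over all tested compounds plus 3 SD, cut at about 21% in these data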;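 further: 0% = DMSO only wells and 100% = clavulanate BLA inhibitor control wells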
# NOD2 RIPK2 PPI = blocks binding of human NOD2 to RIPK2; O43353; CHO BLA complementation NOD2-RIPK2, CCF4 ratio; inhibition, % at 4.98 µM; 360,000 tested, 0.38% active; in the data active means inhibition above about 21%;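 further: 0% = vehicle only and 100% = reference blocker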
# MC4R barr ag = human MC4R beta-arrestin agonism confirmation; shares compounds with MC4R barr agon; U2OS MC4R beta-arrestin recruitment, luminescence; scaled DMSO 0%, Melanotan II 100%; activation, % at 8.9 µM; 2,400 tested, 31% active;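 active means mean activation across replicates above the hit cutoff set in the earlier primary screen, cut at about 8% in these data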
# MOR-DOR barr ag = activates mu-delta opioid heterodimer, MC4R agonist counter-screen. AID 602194. U2OS PathHunter beta-arrestin, beta-gal luminescence; percent of deltorphin B response, DMSO zero. 2,400 tested, 5.8% active. shares compounds with MC4R barr agon. activation, % at 9.2 µM;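 active means mean activation across replicates exceeds the hit threshold derived in the earlier primary screen, cut at about 18% in these data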;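 further: 100% = deltorphin B at 0.9 µM final and 0% = DMSO alone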
# Active calls of the source: *; x = not tested or not shown; ! = a repeat was not active. In the library only some 2.1% were active in any assay of this set; here they are far more common.
SMILES,TLR4 MyD88 comp,MC4R barr agon,MC4R antagonist,beta cell repl,TLR9-MyD88 inh,NOD2 RIPK2 PPI,MC4R barr ag,MOR-DOR barr ag
Cc1ccc(S(=O)(=O)N2CCN(CN3C(=O)CC4(CCCC4)C3=O)CC2)cc1,x,-3.0,13.2,-1.1,-9.2,0.7,x,x
C/C(=N/NC(=O)CSCc1ccc(Cl)cc1)c1cccc(NC(=O)c2ccccc2)c1,-3.9,21.6*,21.0,-0.7,8.0,-6.0,4.6,10.9
C=C(C)C(O)Cc1c(OC)ccc(C(=O)/C=C/c2ccc(O)cc2)c1O (configuration not stated),x,2.8,3.1,-6.2,-0.5,-13.5,x,x
CCOc1ccc(Cn2c3ccc(OC)cc3c3nc4ccccc4nc32)cc1OC,8.5,27.7*,7.0,-3.8,-3.6,-3.0,25.6*,4.3
C=CCNC(=O)NC(=O)CSc1nc2cc([N+](=O)[O-])ccc2n1-c1cccc(C(F)(F)F)c1,4.6,10.5*,6.6,0.0,7.1,-7.1,3.2,5.6
Cc1nn(Cc2ccccc2)c(C)c1C(=O)N1CCN(S(=O)(=O)/C=C/c2ccccc2)CC1,x,-1.5,-1.3,-1.5,-3.0,-10.1,x,x
CC(=O)c1cc2c(cc1NC(=O)CN1CCN(c3cccc(C(F)(F)F)c3)CC1)OCO2,7.6,16.3*,3.4,-1.4,3.3,-9.2,-1.8,3.1
Cc1cc(C)nc(Nc2n[nH]c(COc3ccc4ccccc4c3)n2)n1,-3.7,16.1*,0.3,-3.1,0.6,0.3,-0.2,2.9
Cc1ccc(OCc2ccc(C(=O)Nc3nccs3)o2)cc1,-7.8,15.1*,-5.4,-2.8,-9.3,-7.4,2.5,2.8
CN(Cc1ccc(Br)cc1)CC(O)COc1cccc(Br)c1 (configuration not stated),x,0.0,4.4,-3.4,-4.3,-12.9,x,x
Cc1cccc(C)c1NC(=O)C1c2ccccc2OCC(=O)N1CCCN1CCOCC1 (configuration not stated),x,x,x,x,x,2.4,x,x
COc1ccc2[nH]c3c(C)c4ccncc4c(C)c3c2c1,x,13.7*,10.2,-5.8,-4.3,10.2,28.1*,5.7
CN1CCN(CCCNC(=O)Nc2ccc([N+](=O)[O-])cc2)CC1,x,-1.0,8.0,-3.9,-4.2,0.0,x,x
Cc1ccc(NC(=O)C2CCN(S(=O)(=O)c3ccc(C(C)(C)C)cc3)CC2)cc1S(=O)(=O)N1CCOCC1,x,1.5,8.9,x,-2.6,-0.2,x,x
O=C(NCc1ccccc1)C(c1ccc(F)cc1)N(C(=O)c1csnn1)C1CC1 (configuration not stated),x,1.4,7.0,0.0,-6.2,-13.3,x,x
CC(=O)Nc1cc(-c2cccc(F)c2)cn2c(-c3ccc(F)c(Cl)c3)cnc12,x,15.8*,4.5,x,x,0.5,19.1*,2.7
COc1cc(-c2nnc(COc3ccc(Cl)cc3C)o2)cc(OC)c1OC,-0.2,28.5*,0.8,-0.6,3.0,-5.1,5.7,5.8
C/C(=C\CNc1ncnc2nc[nH]c12)CO,x,-1.8,10.6,-1.6,10.7,-3.3,x,x
COc1ccc2cc(CNCCOCCOCCNCc3ccc4cc(OC)ccc4c3)ccc2c1,x,17.5*,4.9,x,-6.0,18.0,57.9*,20.1*
CCN(c1ccc(Cl)cc1)S(=O)(=O)c1nnc(NC(=O)C(C)C)s1,x,10.1*,-3.6,0.0,-0.7,0.0,0.8,6.1
CCC(C)[C@H](NC(=O)C1CCN(C(=O)[C@H](Cc2ccccc2)NS(=O)(=O)c2ccc(C)cc2)CC1)C(=O)O (some centres not stated),x,0.1,2.8,0.9,-4.2,-7.4,x,x
CCOC(=O)c1ccc(-c2ccc(/C=C(\C#N)C(=O)NCc3cccs3)o2)cc1,1.1,38.5*,-18.5,x,-2.5,0.6,27.1*,6.2
O=C(COc1ccc(-c2ccccc2)cc1)N/N=C/c1ccccc1Br,1.9,5.9,4.6,-3.6,-1.4,-2.2,x,x
CCCn1c(/C=C/c2ccccc2)nc2ccccc21,-0.2,-2.2,9.1,-4.0,-3.1,0.1,x,x
O=C(OC(C(=O)NC1CCCCC1)c1ccc(C(F)(F)F)cc1)c1ccco1 (configuration not stated),x,11.2*,-1.8,-0.3,-2.4,-1.7,1.7,4.2
SMILES,TLR4 MyD88 comp,MC4R barr agon,MC4R antagonist,beta cell repl,TLR9-MyD88 inh,NOD2 RIPK2 PPI,MC4R barr ag,MOR-DOR barr ag
COc1ccc(-c2oc3ccc(-c4ccc(OC)nc4)cc3c2C#CC2(O)CCCCC2)cc1,x,13.3*,11.4,-8.3,-10.6,-6.8,11.4*,4.2
O=C(NC1CCCC1)c1ncn[nH]1,-1.8,0.7,-2.4,0.0,-9.2,-10.0,x,x
O=C(NCc1ccccc1Cl)[C@H]1CCCN1C(=O)[C@H]1CCCN1C(=O)c1ccc(Cl)cc1,x,x,x,x,x,-3.5,x,x
O=C1CC(c2cc(Br)ccc2F)c2cc3c(cc2N1)CCC3 (configuration not stated),21.5,16.3*,-21.8,-4.8,10.3,6.7,3.3,3.9
Cc1ccc(OCC(=O)Nc2ccc(NC(=O)c3ccco3)cc2)c(C)c1,x,18.4*,7.7,-0.2,-7.5,2.1,0.5,6.0
CC1CCc2c(sc3ncn4c(SCC(=O)NCc5ccco5)nnc4c23)C1 (configuration not stated),7.3,10.0*,-15.8,-2.3,-6.4,-2.9,9.9*,4.3
C[C@H]1COC(=O)[C@H](Cc2ccc(F)cc2)C/C=C\C[C@H](CC(=O)NCCO)C(=O)N1,x,-1.2,4.5,-1.4,-13.9,-2.0,x,x
O=C(c1ccccc1NS(=O)(=O)c1cccc(C(F)(F)F)c1)N1CCc2ccccc21,0.9,10.2*,16.0,0.0,-4.0,-8.1,0.9,6.3
COc1cccc(C(=O)Nc2ccc(-c3nc4ccccc4o3)c(O)c2)c1,-4.5,11.0*,-1.4,-2.8,1.8,-8.5,4.2,3.6
COc1ccccc1Nc1nnc(SCC(=O)Nc2cc(C)on2)s1,4.2,29.7*,5.0,-5.6,0.8,-4.7,2.8,7.1
C#CCN1Cc2ccccc2Oc2cc(Br)ccc2S1(=O)=O,x,3.7,5.3,x,-14.8,-2.3,x,x
COc1cc(Br)cc2cc(C(=O)N3CCOCC3)c(=O)oc12,x,-1.3,0.9,-2.6,-6.9,-7.8,x,x
Cc1ccc(OC(C)C(=O)Nc2ccc(F)cc2)c([N+](=O)[O-])n1 (configuration not stated),x,-1.1,-1.6,0.3,-11.4,5.1,x,x
